Experimental data reported in ChEMBL document CHEMBL1157169, “A class of novel nitronyl nitroxide labeling basic and acidic amino acids: synthesis, application for preparing ESR optionally labeling peptides, and bioactivity investigations” (Bioorg Med Chem, 2008).
Where a SMILES comes first, the peptide text is derived from it. The star is where a group is joined. X1 = CC1(C)N(O)C(c2ccc(OCCN*)cc2)=[N+]([O-])C1(C)C

Assays:
Aorta [1] = test: Nitric oxide radical scavenging activity in rat aortic strip assessed as inhibition of acetylcholine-induced vasorelaxation at 10 uM; type: functional, tissue-based
Aorta [2] = test: Nitric oxide radical scavenging activity in rat aortic strip assessed as inhibition of acetylcholine-induced vasorelaxation at 100 uM; type: functional, tissue-based
[3] = Aqueous stability assessed as decomposition time at pH 2.0; type: physicochemical; settings: buffer
In short: (§1)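 Each sample dissolved in aqueous solution at pH 2.0, 7.4 or 11.5 (final 10^-2 mM) and held at room temperature for up to 200 h. Decomposition followed by TLC (CHCl3/CH3OH, 20:1). Value is the time at which decomposition appeared.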

[4] = Aqueous stability assessed as decomposition time at pH 7.4; type: physicochemical; settings: buffer; in short: as §1
[5] = Aqueous stability assessed as decomposition time at pH 11.5; type: physicochemical; settings: buffer; in short: as §1
Aorta [6] = test: Nitric oxide radical scavenging activity in rat aortic strip assessed as inhibition of acetylcholine-induced vasorelaxation at 1 uM; type: functional, tissue-based
PC-12 [7] = test: Radical scavenging activity in rat PC12 cells assessed as inhibition of nitric oxide radical-induced cell damage by MTT assay; type: functional, cell-based
In short: (§2)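 PC12 cells grown in DMEM with 10% heat-inactivated horse serum, 5% FBS and 1.0 mM pyruvate at 37 °C, 5% CO2. Seeded at 20,000 cells/well on poly-L-lysine and attached 24 h. Pretreated 1 h with 12.5–200 µM compound. Damage induced by SNP 2 mM for 2 h (NO), H2O2 1 mM for 1 h, or H2O2 1 mM/Fe(II) 30 µM for 1 h (·OH). Media replaced, cells incubated 14 h, survival measured by MTT.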

PC-12 [8] = test: Radical scavenging activity in rat PC12 cells assessed as inhibition of hydrogen peroxide radical-induced cell damage by MTT assay; type: functional, cell-based; in short: as §2
PC-12 [9] = test: Radical scavenging activity in rat PC12 cells assessed as inhibition of hydroxyl radical-induced cell damage by MTT assay; type: functional, cell-based; in short: as §2
Plasma = test: Thrombolytic activity in rabbit plasma assessed as euglobulin clot lysis time at 4.5 uM; type: functional, Oryctolagus cuniculus
In short: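 Rabbit plasma diluted 1:20 in water and precipitated at pH 5.7 with 0.25% acetic acid for 30 min at 4 °C. Centrifuged at 2000g for 15 min. […] Sample added and time to clot lysis recorded.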

Oryctolagus cuniculus = species on record: Oryctolagus cuniculus; test: Thrombolytic activity against rabbit fibrinogen assessed as fibrinogen lysis area at 4.5 uM
In short: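 Equal volumes of 0.3% rabbit fibrinogen and 0.95% agarose in 50 mM sodium barbiturate buffer (pH 7.8), coagulated with thrombin (100 IU/mL). After 30 min at 4 °C, 5 mm wells were punched and 30 µl of sample in NS added per well. Plates incubated and lysis area measured in mm². ANOVA.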

Rattus norvegicus [10] = test: Thrombolytic activity in Wistar rat assessed as reduction in thrombus weight at 10 umol/kg; type: functional
In short: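 Male Wistar rats (200–300 g) anesthetized with pentobarbital sodium (80.0 mg/kg, ip). A steel helix was left 15 min in 1.0 ml carotid artery blood, and the helix with thrombus was weighed. It was placed in a polyethylene tube filled with heparin sodium (50 IU/ml NS) inserted into the left jugular vein. Heparin was injected, then compound dissolved in NS. Read-out is reduction in thrombus weight.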

Blood [11] = test: Inhibition of 10 uM adenosine diphosphate-induced platelet aggregation in rabbit blood; type: functional, Oryctolagus cuniculus
In short: (§3)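 Platelet-rich plasma made by centrifuging normal rabbit blood anticoagulated with sodium citrate (3.8% final). Platelets adjusted to 2×10^5/µl with autologous plasma. Aggregation induced by PAF or ADP (final 10^-5–10^-7 M) and read by turbidimetry in an aggregometer. Maximal aggregation rate (Am%) taken as peak height of the curve.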

Blood [12] = test: Inhibition of 1 uM adenosine diphosphate-induced platelet aggregation in rabbit blood; type: functional, Oryctolagus cuniculus; in short: as §3
Blood [13] = test: Inhibition of 0.1 uM adenosine diphosphate-induced platelet aggregation in rabbit blood; type: functional, Oryctolagus cuniculus; in short: as §3
Blood [14] = test: Inhibition of 10 uM platelet activating factor-induced platelet aggregation in rabbit blood; type: functional, Oryctolagus cuniculus; in short: as §3
Blood [15] = test: Inhibition of 1 uM platelet activating factor-induced platelet aggregation in rabbit blood; type: functional, Oryctolagus cuniculus; in short: as §3
Blood [16] = test: Inhibition of 0.1 uM platelet activating factor-induced platelet aggregation in rabbit blood; type: functional, Oryctolagus cuniculus; in short: as §3
Rattus norvegicus [17] = test: Antithrombotic activity in Wistar rat assessed as wet thrombus weight at 5 umol/kg; type: functional
In short: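 Male Wistar rats (250–300 g) anesthetized with pentobarbital sodium (80.0 mg/kg, ip). The right carotid artery and left jugular vein were cannulated via a polyethylene tube containing a thread, filled with NS or compound dissolved in NS (vehicle NS). Blood shunted 15 min. The thread was weighed wet, then after 2 weeks in a desiccator weighed dry. n = 10, ANOVA.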

Rattus norvegicus [18] = test: Antithrombotic activity in Wistar rat assessed as dry thrombus weight at 5 umol/kg

Time [3]	Time [4]	Time [5]	Activity (Oryctolagus cuniculus)	SMILES	inhibition (Aorta [1])	inhibition (Aorta [2])	inhibition (Aorta [6])	EC50 (PC-12 [7])	EC50 (PC-12 [8])	EC50 (PC-12 [9])	Time (Plasma)	Activity (Rattus norvegicus [10])	inhibition (INH) (Blood [11])	inhibition (INH) (Blood [12])	inhibition (INH) (Blood [13])	inhibition (INH) (Blood [14])	inhibition (INH) (Blood [15])	inhibition (INH) (Blood [16])	Activity (Rattus norvegicus [17])	dry thrombus weight (Rattus norvegicus [18])
> 200 h	> 200 h	> 200 h	–	CC1(C)N(O)C(c2ccc([N+](=O)[O-])cc2)=[N+]([O-])C1(C)C	71.3%	98%	–	–	–	–	–	–	–	–	–	–	–	–	–	–
–	–	–	–	CC1(C)N(O)C(c2ccc(OCCNC(=O)CC[C@H](N)C(=O)O)cc2)=[N+]([O-])C1(C)C	72.4%	97.1%	26.2%	41.8 µM	49.6 µM	58.1 µM	–	–	–	–	–	–	–	–	–	–
–	–	–	214 mm2	C[C@H](NC(=O)[C@@H]1CCCN1)C(=O)N[C@@H](CCCCN)C(=O)O (H-Pro-Ala-Lys-OH)	6.1%	9.5%	4.5%	–	–	–	101.6 min	24.11 mg	–	–	–	–	–	–	–	–
–	–	–	–	COC(=O)[C@@H](N)CC(=O)NCCOc1ccc(C2=[N+]([O-])C(C)(C)C(C)(C)N2O)cc1	76%	99.1%	29.2%	39 µM	47.8 µM	55.6 µM	–	–	–	–	–	–	–	–	–	–
2 h	18 h	2.5 h	–	CC1(C)N(O)C=[N+]([O-])C1(C)C	8.6%	31.2%	1.7%	–	–	–	–	–	–	–	–	–	–	–	–	–
–	–	–	–	CC(C)[C@H](NC(=O)[C@H](CC(=O)O)NC(=O)CNC(=O)[C@@H](N)CCCNC(=N)N)C(=O)O (H-RGDV-OH)	7.6%	10.5%	5.3%	–	–	–	–	–	49.78%	33.41%	12.65%	52.07%	34.84%	20.01%	28.6 mg	4.43 mg
–	–	–	–	CC1(C)N(O)C(c2ccc(OCC(=O)N[C@@H](CCCCN)C(=O)O)cc2)=[N+]([O-])C1(C)C	74%	98.9%	28.7%	90.6 µM	30.1 µM	99.1 µM	–	–	–	–	–	–	–	–	–	–
2 h	18 h	2.5 h	–	CC1(C)N(O)C(CCl)=[N+]([O-])C1(C)C	7.7%	25%	1.6%	–	–	–	–	–	–	–	–	–	–	–	–	–
–	–	–	–	CC(C)(C)OC(=O)N[C@@H](CCCCNC(=O)COc1ccc(C2=[N+]([O-])C(C)(C)C(C)(C)N2O)cc1)C(=O)O	72.7%	97.9%	28%	89.9 µM	29.3 µM	97.7 µM	–	–	–	–	–	–	–	–	–	–
–	–	–	–	CC1(C)N(O)C(c2ccc(OCCNC(=O)C[C@H](NC(=O)CNC(=O)[C@@H](N)CCCNC(=N)N)C(=O)N[C@@H](CO)C(=O)O)cc2)=[N+]([O-])C1(C)C (H-RGD(X1)S-OH)	71.3%	95.9%	24%	92.9 µM	32 µM	102 µM	–	–	50%	39.43%	16.11%	51.59%	34.33%	21.52%	25.01 mg	4.08 mg
> 200 h	> 200 h	> 200 h	–	CC1(C)N(O)C(c2ccccc2)=[N+]([O-])C1(C)C	62.7%	81.9%	9.8%	–	–	–	–	–	–	–	–	–	–	–	–	–
–	–	–	–	CC(C)(C)OC(=O)N[C@@H](CCCNC(=N)NC(=O)COc1ccc(C2=[N+]([O-])C(C)(C)C(C)(C)N2O)cc1)C(=O)O	71.2%	95%	24.1%	93 µM	32.4 µM	102 µM	–	–	–	–	–	–	–	–	–	–
